# Assay results from ChEMBL document CHEMBL1125815, “2-Phenyl-3H-imidazo[4,5-b]pyridine-3-acetamides as non-benzodiazepine anticonvulsants and anxiolytics” (J Med Chem, 1991).
# pIC50: −log10 of the molar value.
# Biological target: GABA-A receptor; anion channel
# Assay: Displacement of [3H]flunitrazepam from GABA-A benzodiazepine receptor of rat cerebral cortex membrane
# Format: tissue-based
# Conditions: not given
# Summary of the method: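 Rat cerebral cortex P2+P3 membranes (fresh tissue, two freeze-thaw-wash cycles to remove endogenous GABA), 0.4 mg protein. Incubated with 1 nM [3H]flunitrazepam and six concentrations (1 × 10^-5 – 1 × 10^-10 M) for 30 min at 4 °C. Filtered on GF/b filters and counted. […] IC50 from log-logit regression, mean of replicates.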
row,SMILES,pIC50
1,NC(=O)Cn1c(-c2ccc(F)cc2)nc2cccnc21,< 5.00
2,O=C(O)CCCNC(=O)Cn1c(-c2ccc(Cl)cc2)nc2cccnc21,< 5.00
3,NC(=O)Cn1c(-c2ccc(Cl)cc2)nc2ccc[n+]([O-])c21,< 5.00
4,CN(C)C(=O)Cn1c(-c2ccoc2)nc2cccnc21,< 5.00
5,CN(C)C(=O)Cn1c(-c2ccc(Cl)cc2)nc2c(Cl)ccnc21,< 5.00
6,O=C(Cn1c(-c2ccc(Cl)cc2)nc2cccnc21)Nc1ccccn1,6.51
7,CN1CCN(C(=O)Cn2c(-c3ccc(Cl)cc3)nc3cccnc32)CC1,< 5.00
8,CN(C)C(=O)Cn1c(-c2ccc(F)cc2)nc2cccnc21,< 5.00
9,CCOC(=O)CCCNC(=O)Cn1c(-c2ccc(Cl)cc2)nc2cccnc21,< 5.00
10,CN(C)C(=O)Cn1c(-c2ccc(Cl)cc2)nc2ccc(Cl)nc21,6.34
11,O=C(Cn1c(-c2ccc(Cl)cc2)nc2cccnc21)N1CCCC1,5.57
12,COc1ccc(-c2nc3cccnc3n2CC(=O)N(C)C)cc1,5.07
13,CN(C)C(=O)Cn1c(-c2ccc(Cl)cc2)nc2ccc(O)nc21,5.28
14,CN(C)C(=O)Cn1c(-c2ccc(Cl)cc2)nc2ccc[n+]([O-])c21,< 5.00
15,CNC(=O)Cn1c(-c2ccc(Cl)cc2)nc2cccnc21,5.80
16,CC(=O)Oc1ccc2nc(-c3ccc(Cl)cc3)n(CC(=O)N(C)C)c2n1,< 5.00
17,CCN(CC)C(=O)Cn1c(-c2ccc(Cl)cc2)nc2cccnc21,5.74
18,NC(=O)Cn1c(-c2ccc(Cl)cc2)nc2ncccc21,< 5.00
19,CCOC(=O)N1CCN(C(=O)Cn2c(-c3ccc(Cl)cc3)nc3cccnc32)CC1,5.29
20,CN(C)C(=O)Cn1c(-c2ccc(Cl)cc2)nc2ccncc21,< 5.00
21,CN(C)C(=O)Cn1c(-c2ccccc2)nc2cccnc21,< 5.00
22,O=C(Cn1c(-c2ccc(Cl)cc2)nc2cccnc21)N1CCOCC1,5.39
23,NC(=O)Cn1c(-c2ccc(C(F)(F)F)cc2)nc2cccnc21,< 5.00
24,CC(C)N(C(=O)Cn1c(-c2ccc(Cl)cc2)nc2cccnc21)C(C)C,< 5.00
25,NC(=O)Cn1c(-c2ccc(Br)cc2)nc2cccnc21,< 5.00
26,CN(C)C(=O)Cn1c(-c2ccc([N+](=O)[O-])cc2)nc2cccnc21,< 5.00

# Tested on: Mus musculus
# Assay: Compound was tested for anticonvulsant activity against pentylenetetrazole-induced clonic seizures in mice on intraperitoneal administration
# Format: functional
# Conditions: ip
# Summary of the method: (§1)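 Female adult ICR mice, groups of eight, given test compound ip (100 mg/kg screen) in 0.5% aqueous methylcellulose or vehicle. Challenged 30 min later with pentyletetrazole 80 mg/kg sc and scored for clonic seizures.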
row,SMILES,ED50 [mg/kg]
1,CN1CCN(C(=O)Cn2c(-c3ccc(Cl)cc3)nc3cccnc32)CC1,100

# Organism: Mus musculus
# Assay: Anticonvulsant activity against pentylenetetrazole-induced clonic seizures in mice
# Format: functional
# Conditions: not given
# Summary of the method: as §1
row,SMILES,ED50 [mg/kg]
1,CN(C)C(=O)Cn1c(-c2cccc(Cl)c2)nc2cccnc21,<100

# Same assay, conditions: Mus musculus; read-out: ED50
row,SMILES,ED50 [mg/kg]
1,CCCNC(=O)Cn1c(-c2ccc(Cl)cc2)nc2cccnc21,37.5
2,CN(C)C(=O)Cn1c(-c2cccc(Cl)c2)nc2cccnc21,> 56.2
3,O=C(Cn1c(-c2ccc(Cl)cc2)nc2cccnc21)Nc1cccnc1,100
4,NC(=O)Cn1c(-c2ccc(Cl)cc2)nc2ccc[n+]([O-])c21,52.1
5,CN(C)C(=O)Cn1c(-c2ccc(C(F)(F)F)cc2)nc2cccnc21,3.2
6,O=C(Cn1c(-c2ccc(Cl)cc2)nc2cccnc21)Nc1ccccn1,100
7,CN(C)C(=O)Cn1c(-c2ccc(F)cc2)nc2cccnc21,40.5
8,CCOC(=O)CCCNC(=O)Cn1c(-c2ccc(Cl)cc2)nc2cccnc21,100
9,CN(C)C(=O)Cn1c(-c2ccc(Cl)cc2)nc2ccc(Cl)nc21,1.1
10,O=C(Cn1c(-c2ccc(Cl)cc2)nc2cccnc21)N1CCCC1,17.9
11,COc1ccc(-c2nc3cccnc3n2CC(=O)N(C)C)cc1,39.5
12,CN(C)C(=O)Cn1c(-c2ccc(Cl)cc2)nc2ccc[n+]([O-])c21,20
13,CNC(=O)Cn1c(-c2ccc(Cl)cc2)nc2cccnc21,12.5
14,CC(=O)Oc1ccc2nc(-c3ccc(Cl)cc3)n(CC(=O)N(C)C)c2n1,100
15,CCN(CC)C(=O)Cn1c(-c2ccc(Cl)cc2)nc2cccnc21,16
16,CN(C)C(=O)Cn1c(-c2ccccc2)nc2cccnc21,35
17,O=C(Cn1c(-c2ccc(Cl)cc2)nc2cccnc21)N1CCOCC1,11.5
18,NC(=O)Cn1c(-c2ccc(C(F)(F)F)cc2)nc2cccnc21,11.7
19,CN(C)C(=O)Cn1c(-c2ccc(Br)cc2)nc2cccnc21,7
20,NC(=O)Cn1c(-c2ccc(Br)cc2)nc2cccnc21,17.8
21,CN(C)C(=O)Cn1c(-c2ccc([N+](=O)[O-])cc2)nc2cccnc21,47

# Biological target: GABA-A receptor; anion channel
# Assay: Displacement of [3H]-diazepam from GABA-A benzodiazepine receptor of rat cerebral cortex membrane
# Format: tissue-based
# Conditions: not given
# Summary of the method: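 Membranes skipped the freeze-thaw-wash cycles, so endogenous GABA was retained. Six concentrations (1 × 10^-5 – 1 × 10^-10 M), 30 min at 4 °C, glass-fiber filtration and scintillation counting. IC50 from log-logit regression.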
row,SMILES,pIC50
1,CCCNC(=O)Cn1c(-c2ccc(Cl)cc2)nc2cccnc21,5.90
2,CN(C)C(=O)Cn1c(-c2cccc(Cl)c2)nc2cccnc21,5.62
3,CCOC(=O)CNC(=O)Cn1c(-c2ccc(Cl)cc2)nc2cccnc21,5.04
4,O=C(Cn1c(-c2ccc(Cl)cc2)nc2cccnc21)Nc1cccnc1,6.64
5,CN(C)C(=O)Cn1c(-c2ccc(C(F)(F)F)cc2)nc2cccnc21,5.43
6,CN(C)C(=O)Cn1c(-c2ccccn2)nc2cccnc21,5.59
7,NC(=O)Cn1c(-c2cccc(Cl)c2)nc2cccnc21,> 5.00
8,CN(C)C(=O)Cn1c(-c2ccc(Br)cc2)nc2cccnc21,5.52
9,NC(=O)Cn1c(-c2ccccc2)nc2cccnc21,< 5.00
10,O=C(O)CNC(=O)Cn1c(-c2ccc(Cl)cc2)nc2cccnc21,5.15
